In brackets after ≈: the same amount, converted by molar mass.
Tests used:
Type in all cases: functional
Conditions in all cases: time 5 day
[1] = tested on: Mycobacterium tuberculosis; assay: Antitubercular activity against rifampicin resistant Mycobacterium tuberculosis HN878 harboring RpoBH455D mutant assessed as bacterial growth inhibition measured after 5 days by serial dilution method
Procedure, shortened: (§1)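 Strains grown in Middlebrook 7H9 with OADC supplement and 0.05% w/v Tween 80. Compounds tested as 10-point 2-fold serial dilutions. Growth read as OD590 after 5 days in 7H9-OADC-Tw. Levenberg-Marquardt curve fitting gave MIC90, the concentration inhibiting growth by 90% relative to controls. Run in triplicate.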

[2] = tested on: Mycobacterium tuberculosis; assay: Antitubercular activity against rifampicin resistant Mycobacterium tuberculosis ATCC 35838 harboring RpoBS531L mutant assessed as bacterial growth inhibition measured after 5 days by serial dilution method; procedure, shortened: as §1
[3] = tested on: Mycobacterium tuberculosis H37Rv; assay: Antitubercular activity against rifampicin resistant Mycobacterium tuberculosis H37Rv harboring RpoBS522L mutant assessed as bacterial growth inhibition measured after 5 days by serial dilution method; procedure, shortened: as §1

## CO[C@H]1/C=C/O[C@@]2(C)Oc3c(C)c(O)c4c(O)c(c(CN5CCN(CCO)CC5)c(O)c4c3C2=O)NC(=O)/C(C)=C\C=C\[C@H](C)[C@H](O)[C@@H](C)[C@@H](O)[C@@H](C)[C@H](OC(C)=O)[C@@H]1C
[1]
  MIC90: >20 µM
[2]
  MIC90: >20 µM
[3]
  MIC90: 4.7 µM (≈ 3.95 µg/mL)

## CO[C@H]1/C=C/O[C@@]2(C)Oc3c(C)c(O)c4c(O)c(c(CNCc5ccc(S(C)(=O)=O)cc5)c(O)c4c3C2=O)NC(=O)/C(C)=C\C=C\[C@H](C)[C@H](O)[C@@H](C)[C@@H](O)[C@@H](C)[C@H](OC(C)=O)[C@@H]1C
[1]
  MIC90: >20 µM
[2]
  MIC90: >20 µM
[3]
  MIC90: 3.2 µM (≈ 2.86 µg/mL)

## CO[C@H]1/C=C/O[C@@]2(C)Oc3c(C)c(O)c4c(O)c(c(CNCc5ccncc5)c(O)c4c3C2=O)NC(=O)/C(C)=C\C=C\[C@H](C)[C@H](O)[C@@H](C)[C@@H](O)[C@@H](C)[C@H](OC(C)=O)[C@@H]1C
[1]
  MIC90: >20 µM
[2]
  MIC90: >20 µM
[3]
  MIC90: 6.7 µM (≈ 5.48 µg/mL)

## CO[C@H]1/C=C/O[C@@]2(C)Oc3c(C)c(O)c4c(O)c(c(CNCc5ccccc5)c(O)c4c3C2=O)NC(=O)/C(C)=C\C=C\[C@H](C)[C@H](O)[C@@H](C)[C@@H](O)[C@@H](C)[C@H](OC(C)=O)[C@@H]1C
[1]
  MIC90: 9.9 µM (≈ 8.09 µg/mL)
[2]
  MIC90: >20 µM
[3]
  MIC90: 12 µM (≈ 9.8 µg/mL)

## CO[C@H]1/C=C/O[C@@]2(C)Oc3c(C)c(O)c4c(O)c(c(CNCc5cccs5)c(O)c4c3C2=O)NC(=O)/C(C)=C\C=C\[C@H](C)[C@H](O)[C@@H](C)[C@@H](O)[C@@H](C)[C@H](OC(C)=O)[C@@H]1C
[1]
  MIC90: 14 µM (≈ 11.5 µg/mL)
[2]
  MIC90: >20 µM
[3]
  MIC90: 8 µM (≈ 6.58 µg/mL)

## CO[C@H]1/C=C/O[C@@]2(C)Oc3c(C)c(O)c4c(O)c(c(CNCc5ccco5)c(O)c4c3C2=O)NC(=O)/C(C)=C\C=C\[C@H](C)[C@H](O)[C@@H](C)[C@@H](O)[C@@H](C)[C@H](OC(C)=O)[C@@H]1C
[1]
  MIC90: 16 µM (≈ 12.9 µg/mL)
[2]
  MIC90: >20 µM
[3]
  MIC90: >20 µM

## COC(=O)c1ccc(CNCc2c3c(O)c4c(O)c(C)c5c(c4c2O)C(=O)[C@@](C)(O/C=C/[C@H](OC)[C@@H](C)[C@@H](OC(C)=O)[C@H](C)[C@H](O)[C@H](C)[C@@H](O)[C@@H](C)/C=C/C=C(/C)C(=O)N3)O5)cc1
[1]
  MIC90: >20 µM
[2]
  MIC90: >20 µM
[3]
  MIC90: 7.7 µM (≈ 6.74 µg/mL)

## CO[C@H]1/C=C/O[C@@]2(C)Oc3c(C)c(O)c4c(O)c(c(CNCCc5c[nH]c6ccccc56)c(O)c4c3C2=O)NC(=O)/C(C)=C\C=C\[C@H](C)[C@H](O)[C@@H](C)[C@@H](O)[C@@H](C)[C@H](OC(C)=O)[C@@H]1C
[1]
  MIC90: >20 µM
[2]
  MIC90: >20 µM
[3]
  MIC90: 3.1 µM (≈ 2.7 µg/mL)

## CO[C@H]1/C=C/O[C@@]2(C)Oc3c(C)c(O)c4c(O)c(c(CNCCc5ccc(O)cc5)c(O)c4c3C2=O)NC(=O)/C(C)=C\C=C\[C@H](C)[C@H](O)[C@@H](C)[C@@H](O)[C@@H](C)[C@H](OC(C)=O)[C@@H]1C
[1]
  MIC90: >20 µM
[2]
  MIC90: >20 µM
[3]
  MIC90: 5.8 µM (≈ 4.91 µg/mL)

## NNC(=O)c1ccncc1 [ISONIAZID]
[1]
  MIC90: 0.62 µM (≈ 0.085 µg/mL)
[2]
  MIC90: 0.55 µM (≈ 0.0754 µg/mL)
[3]
  MIC90: 0.29 µM (≈ 0.0398 µg/mL)

## CO[C@H]1/C=C/O[C@@]2(C)Oc3c(C)c(O)c4c(O)c(c(/C=N/N5CCN(C)CC5)c(O)c4c3C2=O)NC(=O)/C(C)=C\C=C\[C@H](C)[C@H](O)[C@@H](C)[C@@H](O)[C@@H](C)[C@H](OC(C)=O)[C@@H]1C [RIFAMPIN]
[1]
  MIC90: >8 µM
[2]
  MIC90: >8 µM
[3]
  MIC90: >8 µM
